Measurements taken from ChEMBL document CHEMBL1140069, “In vitro antifungal activity of polyfunctionalized 2-(hetero)arylquinolines prepared through imino Diels-Alder reactions” (2008).
Values after ≈ are worked out from the molar mass of the structure shown.

Tests used:
Assay type in all cases: functional
[1] = tested on: Cryptococcus neoformans; experiment: Antimicrobial activity against Cryptococcus neoformans IM 031706 isolate at 6.25 ug/ml after 48 hrs
How it was run: (§1)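 Percent growth inhibition in 96-well microplates. Compound stocks in DMSO (≤2%) were diluted in RPMI-1640 to final 100–6.25 µg/mL, and 100 µL inoculum was added (final 200 µL). Controls were a growth well (inoculum with matching DMSO, no compound) and a sterility well (no inoculum). Inhibition was calculated against growth and sterility wells.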

[2] = tested on: Cryptococcus neoformans; experiment: Antimicrobial activity against Cryptococcus neoformans ATCC 32264 at 6.25 ug/ml after 48 hrs; details: ATCC 32264, 48 h; how it was run: as §1
[3] = tested on: Cryptococcus neoformans; experiment: Antimicrobial activity against Cryptococcus neoformans IM 983036 isolate at 6.25 ug/ml after 48 hrs
How it was run: (§2)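 Clinical Cryptococcus isolates kept on Sabouraud-dextrose agar slopes; inoculum 1–5 × 10³ CFU/mL. Quinoline DMSO stocks were diluted in RPMI-1640 to final 100–6.25 µg/mL, with DMSO ≤2%. An equal volume of inoculum was added (200 µL per well). Run in triplicate.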

[4] = tested on: Candida albicans; experiment: Antimicrobial activity against Candida albicans C128 isolate at 6.25 ug/ml after 24 hrs
How it was run: (§3)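 Growth-inhibition microplate test. Strains are grown on Sabouraud-chloramphenicol agar for 48 h at 30 °C, and inoculum is added to RPMI-1640 containing compound at a final 100–6.25, with DMSO ≤2%. Each strain has a growth control (same DMSO, no compound) and a sterility control.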

[5] = tested on: Candida albicans; experiment: Antimicrobial activity against Candida albicans C129 isolate at 6.25 ug/ml after 24 hrs; how it was run: as §3
[6] = tested on: Cryptococcus neoformans; experiment: Antimicrobial activity against Cryptococcus neoformans IM 972751 isolate at 6.25 ug/ml after 48 hrs; how it was run: as §2
[7] = tested on: Trichophyton mentagrophytes; experiment: Antifungal activity against Trichophyton mentagrophytes ATCC 9972 after 48 hrs by broth microdilution technique; details: ATCC 9972, 48 h
How it was run: (§4)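 CLSI broth microdilution: M-27 A2 for yeasts and M-38 A for filamentous fungi. Medium is RPMI-1640 buffered to pH 7.0 with MOPS. Compound is diluted twofold from 250 to 0.98, final DMSO ≤2%. Inoculum is 1–5 × 10³ CFU/mL. Plates are incubated at 35 °C in a moist, dark chamber and read visually at 48 h. MIC100 is the lowest concentration giving total growth inhibition versus drug-free control.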

[8] = tested on: Candida albicans; experiment: Antimicrobial activity against Candida albicans C130 isolate at 6.25 ug/ml after 24 hrs; how it was run: as §3
[9] = tested on: Candida tropicalis; experiment: Antimicrobial activity against Candida tropicalis C131 isolate at 6.25 ug/ml after 24 hrs; how it was run: as §1
[10] = tested on: Cryptococcus neoformans; experiment: Antifungal activity against Cryptococcus neoformans ATCC 32264 after 48 hrs by broth microdilution technique; details: ATCC 32264, 48 h; how it was run: as §4
[11] = tested on: Nannizzia gypsea; experiment: Antifungal activity against Microsporum gypseum C115 after 48 hrs by broth microdilution technique; how it was run: as §4
[12] = tested on: Aspergillus flavus; experiment: Antifungal activity against Aspergillus flavus ATCC 9170 after 48 hrs by broth microdilution technique; details: ATCC 9170, 48 h; how it was run: as §4
[13] = tested on: Candida albicans; experiment: Antimicrobial activity against Candida albicans C127 isolate at 6.25 ug/ml after 24 hrs; details: C127, 24 h; how it was run: as §3
[14] = tested on: Candida albicans; experiment: Antimicrobial activity against Candida albicans ATCC 10231 at 6.25 ug/ml after 24 hrs; details: ATCC 10231, 24 h; how it was run: as §3
[15] = tested on: Cryptococcus neoformans; experiment: Antimicrobial activity against Cryptococcus neoformans IM 00319 isolate at 6.25 ug/ml after 48 hrs; how it was run: as §1
[16] = tested on: Cryptococcus neoformans; experiment: Antimicrobial activity against Cryptococcus neoformans IM 972724 isolate at 6.25 ug/ml after 48 hrs; how it was run: as §2
[17] = tested on: Cryptococcus neoformans; experiment: Antimicrobial activity against Cryptococcus neoformans IM 042074 isolate at 6.25 ug/ml after 48 hrs; how it was run: as §1
[18] = tested on: Candida parapsilosis; experiment: Antimicrobial activity against Candida parapsilosis C124 isolate at 6.25 ug/ml after 24 hrs; details: Lodderomyces parapsilosis; how it was run: as §1
[19] = tested on: Aspergillus niger; experiment: Antifungal activity against Aspergillus niger ATCC 9029 after 48 hrs by broth microdilution technique; details: ATCC 9029, 48 h; how it was run: as §4
[20] = tested on: Candida albicans; experiment: Antimicrobial activity against Candida albicans C126 isolate at 6.25 ug/ml after 24 hrs; how it was run: as §3
[21] = tested on: Cryptococcus neoformans; experiment: Antimicrobial activity against Cryptococcus neoformans IM 983040 isolate at 6.25 ug/ml after 48 hrs; how it was run: as §2
[22] = tested on: Pichia kudriavzevii; experiment: Antimicrobial activity against Candida krusei C117 isolate at 6.25 ug/ml after 24 hrs; how it was run: as §1
[23] = tested on: Saccharomyces cerevisiae; experiment: Antifungal activity against Saccharomyces cerevisiae ATCC 9763 after 48 hrs by broth microdilution technique; details: ATCC 9763, 48 h; how it was run: as §4
[24] = tested on: Candida albicans; experiment: Antifungal activity against Candida albicans ATCC 10231 after 48 hrs by broth microdilution technique; details: ATCC 10231, 48 h; how it was run: as §4
[25] = tested on: Cryptococcus neoformans; experiment: Antimicrobial activity against Cryptococcus neoformans IM 031631 isolate at 6.25 ug/ml after 48 hrs; how it was run: as §1
[26] = tested on: Cryptococcus neoformans; experiment: Antimicrobial activity against Cryptococcus neoformans IM 961951 isolate at 6.25 ug/ml after 48 hrs; how it was run: as §2
[27] = tested on: Trichophyton rubrum; experiment: Antifungal activity against Trichophyton rubrum C110 after 48 hrs by broth microdilution technique; how it was run: as §4
[28] = tested on: Cryptococcus neoformans; experiment: Antimicrobial activity against Cryptococcus neoformans IM 052470 isolate at 6.25 ug/ml after 48 hrs; how it was run: as §1
[29] = tested on: Aspergillus fumigatus; experiment: Antifungal activity against Aspergillus fumigatus ATTC 26934 after 48 hrs by broth microdilution technique; how it was run: as §4
[30] = tested on: Nakaseomyces glabratus; experiment: Antimicrobial activity against Candida glabrata C115 isolate at 6.25 ug/ml after 24 hrs; how it was run: as §1
[31] = tested on: Trichophyton rubrum; experiment: Antifungal activity against Trichophyton rubrum C136 isolate; details: read-out: MIC100
[32] = tested on: Trichophyton rubrum; experiment: Antifungal activity against Trichophyton rubrum C137 isolate; details: read-out: MIC100
[33] = tested on: Trichophyton rubrum; experiment: Antifungal activity against Trichophyton rubrum C133 isolate; details: read-out: MIC100
[34] = tested on: Trichophyton rubrum; experiment: Antifungal activity against Trichophyton rubrum C135 isolate; details: read-out: MIC100
[35] = tested on: Trichophyton mentagrophytes; experiment: Antifungal activity against Trichophyton mentagrophytes C132 isolate; details: read-out: MIC100
[36] = tested on: Trichophyton mentagrophytes; experiment: Antifungal activity against Trichophyton mentagrophytes C943 isolate; details: read-out: MIC100
[37] = tested on: Trichophyton mentagrophytes; experiment: Antifungal activity against Trichophyton mentagrophytes C131 isolate; details: read-out: MIC100
[38] = tested on: Trichophyton mentagrophytes; experiment: Antifungal activity against Trichophyton mentagrophytes C539 isolate; details: read-out: MIC100
[39] = tested on: Trichophyton mentagrophytes; experiment: Antifungal activity against Trichophyton mentagrophytes C364 isolate; details: read-out: MIC100

Q: `CC(=O)N1CCN(c2ccc(OCC3COC(Cn4ccnc4)(c4ccc(Cl)cc4Cl)O3)cc2)CC1` (configuration not stated) [KETOCONAZOLE] was tested. Which inhibition at 6.25 µg/mL [1] did it give?
A: 100%

Q: And the inhibition at 6.25 µg/mL [2]?
A: 100%

Q: What about the inhibition at 6.25 µg/mL [3] of the same compound?
A: 100%

Q: What about the inhibition at 6.25 µg/mL [4] of the same compound?
A: 100%

Q: What about the inhibition at 6.25 µg/mL [5] of the same compound?
A: 100%

Q: And the inhibition at 6.25 µg/mL [6]?
A: 100%

Q: What about the MIC [7] of the same compound?
A: 0.025 µg/mL (≈ 0.047 µM)

Q: And the inhibition at 6.25 µg/mL [8]?
A: 100%

Q: And the inhibition at 6.25 µg/mL [9]?
A: 100%

Q: What about the MIC [10] of the same compound?
A: 0.25 µg/mL (≈ 0.47 µM)

Q: And the MIC [11]?
A: 0.05 µg/mL (≈ 0.0941 µM)

Q: And the MIC [12]?
A: 0.5 µg/mL (≈ 0.941 µM)

Q: What about the inhibition at 6.25 µg/mL [13] of the same compound?
A: 100%

Q: And the inhibition at 6.25 µg/mL [14]?
A: 100%

Q: And the inhibition at 6.25 µg/mL [15]?
A: 100%

Q: And the inhibition at 6.25 µg/mL [16]?
A: 100%

Q: And the inhibition at 6.25 µg/mL [17]?
A: 100%

Q: What about the inhibition at 6.25 µg/mL [18] of the same compound?
A: 100%

Q: What about the MIC [19] of the same compound?
A: 0.25 µg/mL (≈ 0.47 µM)

Q: What about the inhibition at 6.25 µg/mL [20] of the same compound?
A: 100%

Q: And the inhibition at 6.25 µg/mL [21]?
A: 100%

Q: What about the inhibition at 6.25 µg/mL [22] of the same compound?
A: 100%

Q: And the MIC [23]?
A: 0.5 µg/mL (≈ 0.941 µM)

Q: And the MIC [24]?
A: 0.5 µg/mL (≈ 0.941 µM)

Q: What about the inhibition at 6.25 µg/mL [25] of the same compound?
A: 100%

Q: What about the inhibition at 6.25 µg/mL [26] of the same compound?
A: 100%

Q: And the MIC ([27]; read-out: MIC)?
A: 0.025 µg/mL (≈ 0.047 µM)

Q: And the inhibition at 6.25 µg/mL [28]?
A: 100%

Q: What about the MIC [29] of the same compound?
A: 0.125 µg/mL (≈ 0.235 µM)

Q: What about the inhibition at 6.25 µg/mL [30] of the same compound?
A: 100%

Q: For `CN(C/C=C/C#CC(C)(C)C)Cc1cccc2ccccc12` [TERBINAFINE], which MIC [31] is on record?
A: 0.006 µg/mL (≈ 0.0206 µM)

Q: What about the MIC [7] of the same compound?
A: 0.04 µg/mL (≈ 0.137 µM)

Q: What about the MIC [32] of the same compound?
A: 0.012 µg/mL (≈ 0.0412 µM)

Q: What about the MIC [33] of the same compound?
A: 0.006 µg/mL (≈ 0.0206 µM)

Q: And the MIC [34]?
A: 0.006 µg/mL (≈ 0.0206 µM)

Q: What about the MIC [11] of the same compound?
A: 0.04 µg/mL (≈ 0.137 µM)

Q: And the MIC [35]?
A: 0.006 µg/mL (≈ 0.0206 µM)

Q: And the MIC [36]?
A: 0.006 µg/mL (≈ 0.0206 µM)

Q: And the MIC [37]?
A: 0.006 µg/mL (≈ 0.0206 µM)

Q: What about the MIC [38] of the same compound?
A: 0.006 µg/mL (≈ 0.0206 µM)

Q: And the MIC [39]?
A: 0.006 µg/mL (≈ 0.0206 µM)

Q: And the MIC ([27]; read-out: MIC100)?
A: 0.01 µg/mL (≈ 0.0343 µM)
